Source: PubChem BioAssay (The Scripps Research Institute Molecular Screening Center)
Compounds with a hit are over-represented: about 2% of the library has one in this group of screens.
ARFGAP1 inhibitor: inhibitors of rat ARFGAP1 GAP activity, primary screen, biochemical, fluorescence polarization, GDP tracer | ADP-ribosylation factor GTPase-activating protein 1 (Rattus norvegicus), Q62848 | Arfgap1-stimulated ARF1 GTP hydrolysis, GDP FP detection | hit rate 0.26% among 360,000 | AID 651572, 2012 | inhibition, % at 16.5 µM;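 active means inhibition above a per-plate limit, mean inhibition of low control wells plus 3 SD, cut at about 25% in these data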
Target sequence (Q62848 1-136 limits assumed): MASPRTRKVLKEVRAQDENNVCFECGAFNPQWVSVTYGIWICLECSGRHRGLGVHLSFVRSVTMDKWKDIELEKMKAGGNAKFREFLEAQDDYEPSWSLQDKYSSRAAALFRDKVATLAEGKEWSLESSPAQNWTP
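system = rat Arfgap1 catalytic domain, aa 1-136 | technique = FP, GDP Alexa 633 tracer displaced from anti-GDP antibody, 620/688 nm | compound = one concentration, 16.5 µM, DMSO 1.26% | medium = HEPES-based buffer, pH 7.5 | timing = compound-enzyme preincubation 20 min, reaction 120 min, detection 60 min, 25 °C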
LEDGF integ inh: blockers of LEDGF/p75-dependent integrase strand transfer – biochemical, TR-FRET, high throughput, primary screen | inhibition, % at 3.7 µM | HIV-1 integrase (with human LEDGF/p75) | AID 743269, 2014 | hit rate 0.64% among 370,000 | TR-FRET IN-LEDGF/p75 DNA integration, Eu/Cy5;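 active means inhibition above the screen-wide mean plus 3 SD, cut at about 13% in these data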;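 further: signal is the Cy5 over europium emission ratio at 671 and 618 nm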
TDP2 inh: human TDP2 enzyme inhibitors, primary screen, biochemical, epi absorbance, recombinant enzyme; T5PNP hydrolysis, p-nitrophenol absorbance 415 nm; inhibition, % at 12.8 µM; hit rate 0.34% among 370,000; AID 720702, 2013;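 active means inhibition above the mean of all tested compounds plus 3 SD, set per campaign, cut at about 25% in these data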
Target sequence (O95551 whole entry, looked up): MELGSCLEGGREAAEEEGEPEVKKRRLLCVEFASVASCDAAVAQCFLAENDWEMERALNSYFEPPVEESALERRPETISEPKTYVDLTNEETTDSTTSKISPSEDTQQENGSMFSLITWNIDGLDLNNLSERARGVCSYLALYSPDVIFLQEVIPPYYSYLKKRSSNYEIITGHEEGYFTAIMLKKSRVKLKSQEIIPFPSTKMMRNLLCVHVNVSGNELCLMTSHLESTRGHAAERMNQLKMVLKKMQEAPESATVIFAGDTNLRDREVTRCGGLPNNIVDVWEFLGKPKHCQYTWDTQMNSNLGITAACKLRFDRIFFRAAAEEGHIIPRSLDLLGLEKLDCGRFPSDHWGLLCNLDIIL
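Read-out basis: percent inhibition. System: recombinant human TDP2. Buffer or medium: Mg2+-containing Tris-HCl buffer, pH 7.5. Repeats: single replicate. Timing: reaction 2 h, 37 °C. Benchmarks: high control without enzyme, low control DMSO plus TDP2. Probe or stimulus: 5 mM T5PNP. Doses: 12.8 µM only. Measured by: epi absorbance of p-nitrophenol freed from T5PNP by hydrolysis.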
UHRF1 binding: UHRF1 methylated DNA binding inhibitors, primary screen, counter-screen for MBD2 inhibitor project, biochemical, TR-FRET, human UHRF1, single concentration; AID 687016, 2013; UHRF1 binding to methylated oligo; hit rate 0.75% among 370,000; inhibition, % at 4.4 µM; in the data active means inhibition above about 21%;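 further: UHRF1 SRA domain binding a hemimethylated CpG hairpin DNA probe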
ASAP1 GAP inh: inhibitors of human ASAP1 ArfGAP activity, primary screen, biochemical, fluorescence polarization; ASAP1-stimulated ARF1 GTP hydrolysis, GDP FP detection; hit rate 0.19% among 360,000; inhibition, % at 16.5 µM; Arf-GAP with SH3 domain, ANK repeat and PH domain-containing protein 1 (Homo sapiens), …; in the data active means inhibition above about 25%
MBD2 DNA inh: inhibitors of MBD2 binding to methylated DNA, primary screen, biochemical, TR-FRET, DNA-binding domain, human; Methyl-CpG-binding domain protein 2 (Homo sapiens), Q9UBB5; MBD2 binding to methylated oligonucleotide; inhibition, % at 4.4 µM; hit rate 0.31% among 370,000; in the data active means inhibition above about 13%
ASAP1 GAP conf: ASAP1 GAP activity inhibitors, confirmation, biochemical, fluorescence polarization, human, triplicate; AID 624431, 2012; inhibition, % at 16.5 µM; shares compounds with ASAP1 GAP inh; ASAP1-stimulated Arf1 GTPase, GDP fluorescence polarization; hit rate 37% among 620;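 active means mean inhibition over triplicates exceeds the hit threshold derived for the earlier primary screening run, cut at about 25% in these data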
Large screens that a line does not name were inactive (follow-up assays come after a bar, where shown); ! = repeats disagree.

C#CCNC(=O)C[C@H]1C[C@@]2(C(=O)OC)C(=C[C@H](C3CCCC3)O[C@@H]2C)N(Cc2ccco2)C1=O	none (no result: ARFGAP1 inhibitor, ASAP1 GAP inh)
Cc1occc1-c1nnc(SCC(=O)NCCc2ccccc2)n1Cc1ccccc1	none
Cc1cc(OCC(=O)Nc2ccc(N3CCCC3)cc2)cc(C)c1Cl	ASAP1 GAP inh 25 | ASAP1 GAP conf inactive
C[C@H](O)[C@@H]1C(=O)N2CCc3c([nH]c4c(-c5ccc6c(c5)OCO6)cccc34)[C@@H]2C[C@@H]1N(C)C(=O)Nc1ccccc1	ASAP1 GAP inh 28.9 | ASAP1 GAP conf inactive
CC(C)CC(CCOCCO)NC(=O)OCc1ccccc1[N+](=O)[O-] (centres undefined)	none (no result: ARFGAP1 inhibitor, ASAP1 GAP inh)
CCOC(=O)C1=C(CSc2nc(-c3ccccc3)ccc2C#N)OC(N)=C(C#N)C1c1ccccc1 (centres undefined)	ASAP1 GAP inh 27 | ASAP1 GAP conf inactive
CCC(C)[C@H](NC(=O)NCc1ccc(OC)c(OC)c1)C(=O)O (some centres undefined)	none
O=C(CNC(=O)c1ccc(Cl)cc1Cl)NCCCn1ccnc1	ASAP1 GAP inh 29 | ASAP1 GAP conf inactive
C#CCNC(=O)C[C@H]1C(=O)N(CCCOC)C2=CCCC[C@@]21C(=O)OCC	none (no result: ARFGAP1 inhibitor, ASAP1 GAP inh)
COc1cccc(NC(=O)C2(C)CCN2Cc2ccc(OC)c3ccccc23)c1 (centres undefined)	ASAP1 GAP inh 29 | ASAP1 GAP conf inactive
COc1cc(OC)cc(C(=O)N[C@H](C(=O)OCC(=O)c2c[nH]c3ccccc23)C(C)C)c1	ASAP1 GAP inh 27.8 | ASAP1 GAP conf inactive
CN(Cc1ccccc1)C(=O)OCc1cn(Cc2ccc(Cl)cc2)nn1	none (no result: ARFGAP1 inhibitor, ASAP1 GAP inh)
O=C(Nc1cccc(-c2csc(Nc3ccc(Cl)cc3)n2)c1)c1ccccc1	ASAP1 GAP inh 26 | ASAP1 GAP conf 26
CN1CCN(c2ccc(NC(=O)c3ccc(-c4cccc([N+](=O)[O-])c4)o3)cc2)CC1	ASAP1 GAP inh 31.4 | ASAP1 GAP conf 106.2
C=CCn1c2ccccc2c(=O)c2cc(C#Cc3cc(OC)cc(OC)c3)ccc21	none
CCOC(=O)c1sc(NC(=O)CNCc2cccnc2)c(C(=O)OCC)c1C	ASAP1 GAP inh 37 | ASAP1 GAP conf inactive
O=C(Cn1nc(-c2ccc3c(c2)OCCO3)ccc1=O)Nc1ccc(-n2cnnn2)cc1	ASAP1 GAP inh 36 | ASAP1 GAP conf 36
Cn1c(C(=O)Nc2ccccc2)cc2sccc21	ASAP1 GAP inh 30.6 | ASAP1 GAP conf inactive
COc1cc(/C=C2\SC(c3ccc(C)cc3)=NC2=O)cc(OC)c1O	ASAP1 GAP inh 25 | ASAP1 GAP conf 36
CCCCc1ccc2nc(NC(=O)c3ccco3)sc2c1	none (no result: ARFGAP1 inhibitor, ASAP1 GAP inh)
CC(C)C[C@@H]1COc2cccc(N3CCSCC3)c2S(=O)(=O)N1C	none (no result: ARFGAP1 inhibitor, ASAP1 GAP inh)
COc1ccc(-n2nnc3c(=O)n(CC(=O)Nc4ccc5c(c4)OCCO5)cnc32)cc1OC	ASAP1 GAP inh 108 | ASAP1 GAP conf 73
Cc1cccc(C)c1NC(=O)C1(NC(=O)C2CCC(=O)N2)CCCCC1 (centres undefined)	none
Nc1c(C(=O)N2CCN(CCc3ccccc3)CC2)cnn1-c1ccccc1	none (no result: ARFGAP1 inhibitor, ASAP1 GAP inh)
CCN1CCN(c2cc(C)c3cc(NC(=O)c4ccc(OC)c(OC)c4)ccc3n2)CC1	ASAP1 GAP inh 37 | ASAP1 GAP conf 50
COc1ccc(-c2nnc(SCC(=O)Nc3ccc4cn[nH]c4c3)n2Cc2ccco2)cc1	none (no result: ARFGAP1 inhibitor, ASAP1 GAP inh)
Cc1ccc(C(=O)NC2CCCC2)cc1S(=O)(=O)N1CCCCC1	none
Brc1ccc(CSc2ccc3nnc(-c4cccnc4)n3n2)cc1	none
O=C(COC(=O)C1CC(=O)N(Cc2ccco2)C1)c1ccc(OC(=O)c2ccco2)cc1 (centres undefined)	ASAP1 GAP inh 28.4 | ASAP1 GAP conf inactive
Cc1oc(-c2ccccc2F)nc1CS(=O)(=O)CC(=O)NCCCc1ccccc1	none
COc1ccc(-n2c(SCC(=O)Nc3ccc4c(c3)OCO4)nc3sc4c(c3c2=O)CCCC4)cc1	none (no result: ARFGAP1 inhibitor, ASAP1 GAP inh)
O=C(NCCc1c[nH]c2ccccc12)OCc1cn(-c2ccccc2Cl)nn1	none (no result: ARFGAP1 inhibitor, ASAP1 GAP inh)
N#Cc1c(N2CCCC2)nc(N)c2c(N)nc(N3CCCC3)cc12	ASAP1 GAP inh 27 | ASAP1 GAP conf inactive
O=C(CN1CCC(NC(=O)Nc2ccc3c(c2)OCO3)CC1)Nc1ccc2c(c1)OCCO2	none (no result: ARFGAP1 inhibitor, ASAP1 GAP inh)
CC(C)=CCn1c2ccc(NC(=O)Nc3cccnc3)cc2c(=O)n1C	ASAP1 GAP inh 25 | ASAP1 GAP conf inactive
COC(=O)c1ccc(NC(=O)c2cc3sccc3n2C)cc1	none
Cc1ccc(-n2nc(C(=O)NN)c(C)c(C#N)c2=O)cc1Cl	none
CCNC(=O)/C(C#N)=C/c1c(N2CC(C)OC(C)C2)nc2ccccn2c1=O (centres undefined)	ASAP1 GAP inh 49.3 | ASAP1 GAP conf inactive
CCOC(=O)C1C(c2cc(OC)c(OC)c(OC)c2)NC(=S)NC1(O)C(F)(F)F (centres undefined)	none
COc1ccc(S(=O)(=O)NNC(=S)NCCc2ccccc2)c(OC)c1	ASAP1 GAP inh 26 | ASAP1 GAP conf inactive
CC[C@H]1/C(=C/c2ccccc2)N2C(=O)C[C@H](c3ccccc3)N=C2N1C	none (no result: ARFGAP1 inhibitor, ASAP1 GAP inh)
CCCOc1cc2c(C#N)c(N3CCCC3)nc(N)c2c(N)n1	ASAP1 GAP inh 36 | ASAP1 GAP conf inactive
CC(=O)c1ccc(CCCCc2ccc(C(C)=O)cc2)cc1	ASAP1 GAP inh 25 | ASAP1 GAP conf inactive
CC(Oc1ccc(Cl)cc1Cl)c1nc(-c2ccc(NC(=O)c3ccncc3)cc2)no1 (centres undefined)	ASAP1 GAP inh 24.9 | ASAP1 GAP conf inactive
OC[C@@H]1CN(Cc2ccccc2)C[C@H](n2cnc3c(NCc4ccc(F)cc4)ncnc32)O1	none
Cc1ccc(SCC(=O)NC2CC2)cc1	ASAP1 GAP inh 27 | ASAP1 GAP conf inactive
Cc1ccc(CN2CCCCC(NC(=O)c3c(F)cccc3F)C2=O)cc1 (centres undefined)	none (no result: ARFGAP1 inhibitor, ASAP1 GAP inh)
O=C(Nc1ccc2oc(=O)ccc2c1)c1ccc(-c2ccc(Cl)cc2)o1	ASAP1 GAP inh 48 | ASAP1 GAP conf 69
